Insulin prom act = TRM-6 insulin promoter activation; TRM-6 cells (human fetal islet line), insulin promoter eGFP reporter, imaging; plate-scaled: unstimulated 0, stimulated control 100; activation, % at 2 µM; 130,000 tested, 0.81% active; AID 1296;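 active means activation at 2 µM above a set limit, confirmed on inspection of the cell images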;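 further: share of cells whose green reporter signal exceeds an intensity cutoff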
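Material: TRM-6 insulin promoter–eGFP reporter cells. Buffer or medium: Low-glucose (5.5 mM) medium with tamoxifen. Probe or stimulus: tamoxifen at 0.75 µM added at seeding for reporter induction. Times: tamoxifen pre-incubation 15 h overnight, then compound exposure 48 h at 37 °C. Detection: high-content imaging of fixed cells with Hoechst nuclear stain.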
An asterisk follows results filed as active. The entries come from a sample that favours hits as a whole.

SMILES	Insulin prom act
CSc1nsc(SC)c1C(=O)N1CCN(S(=O)(=O)c2ccc(C)cc2)C1C (stereo not drawn)	125*
CNS(=O)(=O)c1cc(OC)ccc1OC	115
O=C(O)C(NS(=O)(=O)c1ccc(F)cc1)c1ccccc1 (stereo not drawn)	-6
COc1cccc(/C=C2\C(=O)C(=O)c3ccccc32)c1	178*
CCOC(=O)C1C(=O)CC(O)(c2ccccc2)CC1c1ccccc1 (stereo not drawn)	143*
O=C(c1ccc(Cl)cc1)c1c[nH]c(C(=O)NNc2cccc(Cl)n2)c1	431*
Cc1cc(NC(=O)CSc2nc(-c3ccccc3)cs2)no1	103
CO/N=C(/C)CCS(=O)(=O)c1ccccc1	7
Cc1cc(-c2ccccc2)c2c(=O)[nH][nH]c2n1	-6
CCC(C)c1ccccc1NC(=O)COC(=O)c1ccc2[nH]c3c(c2c1)CCCC3 (stereo not drawn)	0
Nc1nnc(Cc2ccc(Cl)cc2Cl)s1	97*
COC(=O)c1ccccc1NC(=O)c1ccc(-c2cccc(Cl)c2)o1	0
Cc1cc(NC(=O)c2ccc3c(c2)OCO3)no1	-85
O=C(N1CCOCC1)C1(c2ccccc2)CCCCC1	0
Cc1ccc(CSCCNC(=O)/C=C/c2ccc(Cl)cc2)cc1	3
CC1=NN(c2cccc(C(=O)O)c2)C(=O)/C1=C\C=C\c1ccco1	456*
O=S(=O)(c1cc(F)cc(F)c1)N1CCN(c2ncccn2)CC1	-7
O=C(Cn1ncc(Cl)c(Cl)c1=O)c1ccc(Cl)cc1	8
CCOC(=O)c1nn(-c2ccccc2)c2nc(-c3ccc(OC)cc3)c(C#N)c(=O)n12	7
CCOC(=O)C1C(=O)CC(C)(O)C(C(=O)OCC)C1c1ccc(C)s1 (stereo not drawn)	8
COc1cc(C(=O)NCc2nnc(SCC(=O)Nc3nc4ccccc4s3)o2)cc(OC)c1OC	4
O=[N+]([O-])c1ccc(Cl)c(/C=N/N2CCN(c3ccccc3)CC2)c1	7
CC(OC(=O)c1ccc2c(=O)n3c(nc2c1)CCCCC3)C(=O)Nc1ccc(F)cc1Cl (stereo not drawn)	1
OCCNc1c2ccccc2nc2c(F)c(F)c(F)c(F)c12	181
CCOC(=O)c1cc2sccc2n1CC(=O)N1CCCc2ccccc21	9
SMILES	Insulin prom act
CC(=O)c1c(N2CCN(C)CC2)[nH]c(-c2ccccc2)nc1=S	0
COc1cc(/C=C2\C(=O)N(CCC#N)N=C2C)ccc1OCC(=O)Nc1ccccc1	-3
O=S(=O)(c1ccc(F)c(F)c1F)N1CCN(C(=S)Nc2ccccc2)CC1	324*
CC(=O)c1ccc(C(=O)N2CCCC(CCC(=O)N(C)CCc3ccccn3)C2)s1 (stereo not drawn)	-7
Cc1cc(C)c2nc(SCC(=O)Nc3ccccc3N3CCOCC3)c(C#N)cc2c1	329
CCn1c(SCC(=O)N/N=C/c2cc(OC)c(O)c(OC)c2)nc2ccccc21	-3
CN(Cc1ccccc1)S(=O)(=O)c1ccc(Cl)c(C(=O)NCCc2ccccn2)c1	0
Cn1c(=O)c2c(nc(CN3CCN(Cc4ccccc4)CC3)n2Cc2ccccc2)n(C)c1=O	-80
N/C(=N\OC(=O)Oc1ccccc1)c1ccc(Br)cc1	493*
CCN(CC)c1ccc(NC(=O)c2ccccc2)cc1S(=O)(=O)Nc1ccccc1OC	-5
O=C(CCN1C(=O)C2C3C=CC(C3)C2C1=O)N1CCN(c2ccccc2Cl)CC1 (stereo not drawn)	-3
COCCN(CC(=O)NCC1CCCO1)C(=O)CCC(=O)Nc1ccccn1 (stereo not drawn)	113
Cc1ccc(NCC(=O)Nc2cccc(S(=O)(=O)N(C)C)c2)c(Cl)c1	0
CC(O)C(C(=O)OCc1ccc([N+](=O)[O-])cc1)N1C(=O)c2ccccc2C1=O (stereo not drawn)	-62
CCc1ccc(NC(=O)C(C)OC(=O)CCC(=O)c2cccs2)cc1 (stereo not drawn)	-3
O=C1c2ccc(Br)cc2C(=O)N1c1ccc(Cc2ccncc2)cc1	7
CC(C)(C)C1CCC(OC(=O)C[N+]2(C)CCCCC2)CC1 (stereo not drawn)	200*
COc1ccccc1NC(=O)CCc1nc(-c2ccccc2F)no1	305*
O=C(NC(C(=O)c1ccccc1)N1CCCCC1)c1ccccc1 (stereo not drawn)	9
CCOC(=O)N1CCN(C2OC(=O)c3ccccc32)CC1 (stereo not drawn)	459*
CC(C)OCCCNC(=O)c1ccccc1Oc1ccccc1	346
Cc1ccc(NC(=O)Cn2nc(-c3ccccc3Cl)ccc2=O)c(Br)c1	0
COC(=O)c1ccccc1N1C(=O)C2C(C1=O)[C@H]1C=C[C@@H]2C1 (stereo partly drawn)	-75
O=C(NN=C(Cc1ccccc1)Cc1ccccc1)C1CC1	0
COC(=O)C1=C(C)N(CCCC(=O)O)C(=O)NC1c1ccc(-c2ccccc2)cc1 (stereo not drawn)	0
O=C(Cc1ccc(Cl)cc1Cl)OCC(=O)N1CCN(C(=O)c2ccco2)CC1	-5
N#CCSc1ccc(-c2nc3ccccc3[nH]2)cn1	-90
O=C(CCc1nc(-c2ccccc2)no1)Nc1cc(C(F)(F)F)ccc1Cl	-5
O=C(Oc1ccc(NC2=NS(=O)(=O)c3ccccc32)cc1)c1cccnc1	0

Source: PubChem
